Assay results from PubChem BioAssay.
Results filed as inconclusive are left out. Active and inactive are the calls of the source.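 Rule for the calls, unless noted: active = inhibition over a set limit, the all-compound mean plus 3 SD, in both replicate runs; inconclusive = over that limit in just one replicate run; inactive = at or under that limit in both runs.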

Columns and labels:
[1] = OD615 S. cerevisiae growth inhibition, permissive medium, pilot counter-assay, permissive growth control for S. cerevisiae lifespan shortening project (AID 705;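 active = growth inhibition above 25% in both replicates, a cutoff set 3 SD above the mean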); settings: OD615, 24 h, at 10 µM, active compounds read high
Summary of the method: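 Test system: Saccharomyces cerevisiae strain carrying genetically modified DeaD replicative-lifespan system; buffer or medium: SC raffinose/galactose permissive medium; dosing: one dose 10 µM, DMSO 0.25% final; times: 24 h exposure, 30 °C; measured by: OD at 615 nm; read-out basis: growth inhibition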

[2] = Restrictive medium S. cerevisiae growth inhibition, OD615, pilot screen of yeast lifespan reduction project, restrictive growth control (AID 706;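 active = growth inhibition above a set limit, 3 SD over mean compound inhibition, in both replicates, cut at about 43% in these data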;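 note: modified DeaD lifespan yeast strain shifted to restrictive glucose medium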); settings: OD615, 48 h, at 10 µM, active compounds read high
Summary of the method: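 material = engineered S. cerevisiae DeaD strain | buffer or medium = glucose-based CSMM-D restrictive medium | dosing = one concentration, 10 µM final, 0.25% DMSO | schedule = 4 h pre-growth plus 48 h compound exposure, 30 °C | detection = OD615 absorbance reading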

[3] = viability gain of MRP-1-high H69AR cells under doxorubicin, pilot screen, MRP-1 activator project, CellTiter-Glo, duplicate (AID 807;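 active = viability increase at or above a cutoff of the median across tested compounds plus 3 SD, cut at about 8.5% in these data, passing the limit was not always enough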;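 note: compound pretreatment 18-22 h then 72 h combined with doxorubicin; 0% = doxorubicin alone and 100% = vehicle without doxorubicin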); settings: H69AR viability with doxorubicin, CellTiter-Glo luminescence; at 10 µM; active compounds read high
[4] = growth suppression of beta-catenin knockout HCT116, pilot screen, human colon tumor cells (AID 823;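 active = cell viability at or below a set limit in both duplicate runs, the limit being the all-compound median minus 4 SD, cut at about 23% in these data, passing the limit was not always enough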;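 note: 0% = wells killed by 20 µM Hyamine and 100% = untreated DMSO cell wells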); settings: CellTiter-Glo, 60 h, at 10 µM, active compounds read low
[5] = growth suppression of PTEN-deleted HCT116, pilot screen, cell-based, HCT116 clonal line, CellTiter-Glo (AID 824;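 active = viability at or below 27.92% in each of two runs, the all-compound median minus 4 SD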;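 note: 0% = 20 µM Hyamine control and 100% = vehicle cell control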); settings: 60 h, at 10 µM, active compounds read low
[6] = inhibitors of the yeast RAM network, pilot screen, dse1pr::URA3 reporter, 5-FOA selection (AID 869);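 note: 0% = DMSO wells with no growth and 100% = 10 µM 1-NA-PP1 with full growth; RAM network block rescues cells from 5-FOA so hits raise OD615 growth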; settings: S. cerevisiae dse1pr::URA3 5-FOA growth, OD615, 2 d; at 10 µM; active compounds read high; strain carries analog-sensitive mutant Cbk1 kinase
[7] = RAM signaling pathway blockade in yeast – S. cerevisiae, Pdr1DBD-CYC8 efflux-inhibited sensitized strain, primary screen (AID 1298;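 active = RAM network inhibition above 8.4% in each of two replicates, 3 SD over the compound average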;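 note: 0% = DMSO untreated cells without growth and 100% = 10 µM 1-NA-PP1 full growth; higher means more yeast growth rescued from 5-FOA killing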); settings: S. cerevisiae cbk1-as DSE1-URA3 strain, 5-FOA growth OD615, 2 d; at 50 µM; active compounds read high

CC(=O)NC(CCS(C)(=O)=O)C(=O)Nc1cc(Cl)ccc1Cl (configuration not stated)
inactive: growth inhibition [1] -14.6% | growth inhibition [2] -17.2% | viability increase [3] 0.37% | viability [4] 105% | viability [5] 92% | inhibition [6] 2.08% | RAM network inhibition [7] 2.67%

COC(=O)c1cc(NC2c3ccccc3C(=O)N2c2ccc(Cl)cn2)cc(C(=O)OC)c1 (configuration not stated)
inactive: growth inhibition [1] -20.1% | growth inhibition [2] -16.2% | viability increase [3] 0.19% | viability [4] 71.2% | viability [5] 64.4% | inhibition [6] 1.5% | RAM network inhibition [7] 4.41%

CCN(CC)C(=O)C1CCCN(C/C=C/c2ccccc2)C1 (configuration not stated)
inactive: growth inhibition [1] -5% | growth inhibition [2] -9.31% | viability increase [3] -0.55% | viability [4] 84.9% | viability [5] 90.9% | inhibition [6] 0.74% | RAM network inhibition [7] -1.53%

N#CCCN1CCN(S(=O)(=O)c2ccc(S(=O)(=O)NC3CC3)cc2)CC1
inactive: growth inhibition [1] -10.4% | growth inhibition [2] -5.2% | viability increase [3] 0.24% | viability [4] 103% | viability [5] 99.6% | inhibition [6] 0.68% | RAM network inhibition [7] 3.16%

Cc1nnc(Nc2ccc3c(c2)OCO3)c2ccccc12
inactive: growth inhibition [1] -10.6% | growth inhibition [2] -15.2% | viability increase [3] -3.25% | viability [4] 92% | viability [5] 91.7% | inhibition [6] 0.365% | RAM network inhibition [7] 4.96%

CCCC(C(=O)N1CCOCC1)N1C(=O)C2C3C=CC(C3)C2C1=O (configuration not stated)
inactive: growth inhibition [1] -8.63% | growth inhibition [2] 3.61% | viability increase [3] 0.84% | viability [4] 99% | viability [5] 99% | inhibition [6] 0.215% | RAM network inhibition [7] -0.83%

C=CCn1cnc2scc(-c3ccccc3)c2c1=O
inactive: growth inhibition [1] 2.71% | growth inhibition [2] 10.9% | viability increase [3] -1.68% | viability [4] 93.6% | viability [5] 84.2% | inhibition [6] 2.52% | RAM network inhibition [7] 0.21%

CCCc1cc(C(=O)Nc2sc3c(c2C(=O)OCC)CCCC3)no1
inactive: growth inhibition [1] -19% | growth inhibition [2] -10.2% | viability increase [3] 1.82% | viability [4] 104% | viability [5] 99.5% | inhibition [6] 3.09% | RAM network inhibition [7] 3.28%

O=c1[nH]c(NC2CCCCC2)nnc1Cc1ccccc1
inactive: growth inhibition [1] -10% | growth inhibition [2] -5.11% | viability increase [3] 0.04% | viability [4] 102% | viability [5] 97.6% | inhibition [6] 2.53% | RAM network inhibition [7] 1.52%

COc1ccc(NC(=O)N(Cc2cccnc2)Cc2ccccc2Cl)c(OC)c1
inactive: growth inhibition [1] 0.09% | growth inhibition [2] -1.88% | viability increase [3] -3.53% | viability [4] 91.2% | viability [5] 93.9% | inhibition [6] 1.02% | RAM network inhibition [7] -0.05%

COc1cc(C2NC(=O)NC(C)=C2C(=O)OCc2ccc(C)cc2)cc(OC)c1O (configuration not stated)
inactive: growth inhibition [1] -12.9% | growth inhibition [2] -10.8% | viability increase [3] 3.29% | viability [4] 89.9% | viability [5] 82.1% | inhibition [6] 0.03% | RAM network inhibition [7] 0.58%

Cc1cccc(NC(=O)CN2C(=O)COc3ccc(Cl)cc32)c1C
inactive: growth inhibition [1] -3.47% | growth inhibition [2] -2.44% | viability increase [3] -0.9% | viability [4] 87.5% | viability [5] 85.8% | inhibition [6] 2.24% | RAM network inhibition [7] 4.67%

CCOc1ccccc1C1CC(c2ccc(Cl)cc2)Nc2nc(N)nn21 (configuration not stated)
inactive: growth inhibition [1] 0.515% | growth inhibition [2] 23% | viability increase [3] 1.4% | viability [4] 66.3% | viability [5] 77.6% | inhibition [6] -0.11% | RAM network inhibition [7] 1.24%

COc1ccccc1-c1nc(-c2ccccn2)no1
inactive: growth inhibition [1] -10.5% | growth inhibition [2] -2.21% | viability increase [3] -5.99% | viability [4] 45.5% | viability [5] 39.7% | inhibition [6] 0.975% | RAM network inhibition [7] 0.42%

COCC(=O)Nc1ccc(C(N)=O)cc1
inactive: growth inhibition [1] -13.6% | growth inhibition [2] -6.43% | viability increase [3] -0.44% | viability [4] 96.5% | viability [5] 95.3% | inhibition [6] 1.91% | RAM network inhibition [7] 7.41%

COc1ccccc1CNC(=O)c1ccc(CNc2c(N3CCCC3)c(=O)c2=O)cc1
inactive: growth inhibition [1] 3.65% | growth inhibition [2] -2.78% | viability increase [3] -2.46% | viability [4] 98.8% | viability [5] 94.8% | inhibition [6] 0.46% | RAM network inhibition [7] 2.8%

O=C(Cn1cc2c(n1)CCCC2)NCc1cccc(Cl)c1
inactive: growth inhibition [1] 4.46% | growth inhibition [2] 5.37% | viability increase [3] -0.45% | viability [4] 107% | viability [5] 99.3% | inhibition [6] 1.62% | RAM network inhibition [7] 3.09%

Nc1c(NCc2ccccc2F)c(=O)[nH]c(=O)n1Cc1ccccc1
inactive: growth inhibition [1] 0.38% | growth inhibition [2] -8.14% | viability increase [3] -1.53% | viability [4] 106% | viability [5] 100% | inhibition [6] 0.67% | RAM network inhibition [7] 1%

COc1ccc(C)cc1NC(=O)CSc1nnc(-c2ccco2)n1Cc1ccco1
inactive: growth inhibition [1] -0.8% | growth inhibition [2] 10.4% | viability increase [3] -2.06% | viability [4] 99.8% | viability [5] 90.8% | inhibition [6] 2.08% | RAM network inhibition [7] 6.62%

CC(C)(Oc1ccc(Cl)cc1)C(=O)N1CCN(c2ccccn2)CC1
inactive: growth inhibition [1] -7.41% | growth inhibition [2] 3.08% | viability increase [3] -2.47% | viability [4] 70.7% | viability [5] 76.1% | inhibition [6] 0.32% | RAM network inhibition [7] -1.34%

Cn1nc(-c2ccc(Cl)cc2)c2cc(C(=O)NCCCN3CCOCC3)sc21
active: viability [4] 4.12% | viability [5] 5.19%
inactive: growth inhibition [1] -3.37% | growth inhibition [2] 5.94% | viability increase [3] -7.82% | inhibition [6] -0.235% | RAM network inhibition [7] -0.16%

COc1ccccc1N1CCN(CC(=O)c2ccc3ccn(C(C)=O)c3c2)CC1
inactive: growth inhibition [1] -3.38% | growth inhibition [2] -12.2% | viability increase [3] -5.06% | viability [4] 88.2% | viability [5] 79.8% | inhibition [6] 1.14% | RAM network inhibition [7] 3.27%

COc1ccccc1N1CSC2=C(C#N)C(c3ccc(SC)cc3)CC(=O)N2C1 (configuration not stated)
inactive: growth inhibition [1] -1.16% | growth inhibition [2] 15.8% | viability increase [3] -5.15% | viability [4] 102% | viability [5] 94.7% | inhibition [6] 1.7% | RAM network inhibition [7] 3.52%

c1ccc(Cn2c(CSc3nnnn3-c3ccccc3)nc3ccccc32)cc1
inactive: growth inhibition [1] 0.645% | growth inhibition [2] 5.56% | viability increase [3] -2.93% | viability [4] 96.3% | viability [5] 95% | inhibition [6] 1.48% | RAM network inhibition [7] 5.11%

COc1ccc2c(c1)OC13CCN(C)CC1C2C(C(=O)c1ccc(F)cc1)C(=O)N3 (configuration not stated)
inactive: growth inhibition [1] -25.9% | growth inhibition [2] -21.6% | viability increase [3] -4.02% | viability [4] 78.9% | viability [5] 81.4% | inhibition [6] 0.27% | RAM network inhibition [7] 0.97%

COc1ccc(-c2nn(-c3ccccc3)cc2C(=O)O)cc1
inactive: growth inhibition [1] -8.52% | growth inhibition [2] 1.15% | viability increase [3] -3.69% | viability [4] 105% | viability [5] 97% | inhibition [6] 3.71% | RAM network inhibition [7] 11.1%

Cn1c(NC(=O)c2ccc3c(c2)OCO3)cc(=O)n(C)c1=O
inactive: growth inhibition [1] -5.14% | growth inhibition [2] -2.67% | viability increase [3] 0.04% | viability [4] 98.5% | viability [5] 92.3% | inhibition [6] 1.05% | RAM network inhibition [7] -2.06%

O=C(C1CCN(S(=O)(=O)c2cccc3cccnc23)CC1)N1CC=C(c2ccccc2)CC1
inactive: growth inhibition [1] 6.34% | growth inhibition [2] 9.98% | viability increase [3] -2.61% | viability [4] 79.9% | viability [5] 83% | inhibition [6] 1.93% | RAM network inhibition [7] 2.07%

O=C(NCc1ccco1)c1nnc(Cc2ccc(F)cc2)o1
inactive: growth inhibition [1] -18.4% | growth inhibition [2] -12.9% | viability increase [3] -0.65% | viability [4] 105% | viability [5] 89.5% | inhibition [6] 1.21% | RAM network inhibition [7] 4.79%

Cc1ccccc1C(=O)NCCN=C1NS(=O)(=O)c2ccccc21
inactive: growth inhibition [1] -7.76% | growth inhibition [2] 10.5% | viability increase [3] 0.1% | viability [4] 113% | viability [5] 103% | inhibition [6] 0.69% | RAM network inhibition [7] 1.88%

Cn1c(Cn2c(=O)sc3ccccc32)nnc1SCC(=O)NC1CCCC1
inactive: growth inhibition [1] -9.37% | growth inhibition [2] -5.96% | viability increase [3] -1.04% | viability [4] 102% | viability [5] 103% | inhibition [6] 0% | RAM network inhibition [7] 3.56%

CCSC1=C(C#N)C(c2ccc(C)s2)CC(=O)N1 (configuration not stated)
inactive: growth inhibition [1] -16.1% | growth inhibition [2] -6.45% | viability increase [3] -0.29% | viability [4] 95.8% | viability [5] 94.1% | inhibition [6] 0.425% | RAM network inhibition [7] 0.57%

O=C(CSc1ncnc2c1oc1ccccc12)NCc1ccc(F)cc1
inactive: growth inhibition [1] -0.505% | growth inhibition [2] -4.67% | viability increase [3] -3.33% | viability [4] 68.6% | viability [5] 81% | inhibition [6] -0.055% | RAM network inhibition [7] -2.13%

CCN(CC)c1ccc(NC(=O)Cn2cc3c(n2)CCC(C)C3)c(C)c1 (configuration not stated)
inactive: growth inhibition [1] 2.12% | growth inhibition [2] 1.57% | viability increase [3] 2.97% | viability [4] 80.4% | viability [5] 76.2% | inhibition [6] 0.835% | RAM network inhibition [7] -1.78%

CCCCN(C)C(=O)c1ccc2c(c1)N(CC)C(=O)c1ccccc1S2(=O)=O
inactive: growth inhibition [1] -2.31% | growth inhibition [2] 3.19% | viability increase [3] -1.45% | viability [4] 87.8% | viability [5] 91.2% | inhibition [6] 1.74% | RAM network inhibition [7] 4.11%

CCOC(=O)C1=C(C)NC(=O)NC1c1ccc(C)o1 (configuration not stated)
inactive: growth inhibition [1] 8.61% | growth inhibition [2] 7.96% | viability increase [3] -1.92% | viability [4] 105% | viability [5] 100% | inhibition [6] 0.345% | RAM network inhibition [7] 2.74%
